This excerpt belongs to a sample that is enriched for hits.
Hsp70 activator – switches on Hsp70 transcription | actives 0.04% (n = 200,000) | activation, % at 10 µM | AID 1203 | HeLa Hsp70 promoter luciferase reporter, luminescence; scaled: vehicle 0, proteasome-inhibitor control 100%;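 active means activation above the mean across all tested compounds plus 3 SD, cutoff set per campaign, cut at about 5.5% in these data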;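 further: 100% = MG132 at 30 µM as the positive control and 0% = DMSO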
HSF1 inh – HSF1 inhibition. NIH3T3-HGL HSE-luciferase, MG132-induced, luminescence 8 h; hits give low values. activity change, negative = inhibition, % at 7.5 µM (by protocol). actives 0.77% (n = 300,000);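 active means more than half of replicate wells show activity change below -50%, luminescence cut by over half; inconclusive means some wells, but at most half, below -50%; inactive means no replicate well below -50%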;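 further: luciferase reports HSF-1 transcriptional activity via heat shock element; 0% = median of DMSO wells and -100% = zero luminescence signal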
T cruzi repl – T. cruzi replication inhibition. AID 1885. actives 1.4% (n = 300,000). inhibition, % (test concentration not listed). T. cruzi beta-gal in NIH3T3, luminescence, 90 h;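 active means mean inhibition across valid replicates above about 55%, limit read from the data; inconclusive means mean below that limit but half or more replicates reach it; inactive means mean below it, under half of replicates reach it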;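 further: signal also drops with host cell toxicity which is not excluded here; 0% = plate median of DMSO wells and 100% = zero luminescence signal; higher percent means less beta-gal luminescence so fewer parasites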
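Incubation – ≥90 h infection period, 3 h prior cell attachment · System – NIH/3T3 fibroblasts plus reporter T. cruzi · Doses – compound pinned at 50 nL/well, DMSO · Read-out basis – percent inhibition of parasite-derived β-gal signal · Signal – luminescent β-galactosidase signal after 60 min lysis · Also added – 5000 T. cruzi trypomastigotes/well · Medium – Low-serum DMEM with 2% FBS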
L major viab – reduces viability of Leishmania major promastigotes; resazurin fluorescence viability; inhibition, % at 10 µM; actives 9% (n = 200,000); AID 1063; in the data active means inhibition above about 50%;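 further: promastigotes grown with compound for 44 hours at 28 °C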
HSF-1 act – increases HSF-1 driven luciferase reporter signal; NIH3T3-HGL HSF-1 luciferase reporter, MG132, 8 h; 100% = twice DMSO control signal; actives 1.7% (n = 300,000); activation, % at 9 µM;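 active means mean replicate activation of at least 50% with a set share of replicates each reaching 50%; inconclusive means only one of those two conditions met; inactive means mean below 50% and too few replicates reaching it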;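 further: 0% = median of the neutral control wells and 100% = twice that signal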
L major 1uM – L. major promastigote growth inhibition, 1 uM repeat | actives 13% (n = 1,100) | AID 1258 | resazurin fluorescence, 48 h | inhibition, % at 1 µM | shares compounds with L major viab;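 active means inhibition above about 50% in both repeat tests, limit read from the data; inconclusive means one repeat under the set limit, the other over it; inactive means both repeats under the set limit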
Active calls of the source: *; ? = inconclusive; . = not tested or not shown.

SMILES	Hsp70 activator	HSF1 inh	T cruzi repl	L major viab	HSF-1 act	L major 1uM
CC1=Nc2ccccc2N=C(NC(=O)CSc2nnnn2-c2ccccc2)C1c1ccccc1 (stereo not given)	0	14	7	99*	13	16
Cc1oc2c(CN3CCCCC3)c(O)ccc2c(=O)c1-c1ccc(Br)cc1	.	5	-7	.	-7	.
O=C(N/C=N/OCc1cccc(C(F)(F)F)c1)N1OC[C@@H]2COc3ccc4ccccc4c3[C@@H]21	0	-7	33	92*	9	-3
O=C1NCC(c2ccccc2)C1C(=O)N/N=C\c1ccc(-c2ccc(Cl)c(Cl)c2)o1 (stereo not given)	0	13	8	59*	26	-11
CCC(C)[C@H](NC(=O)NCCCn1ccnc1)C(=O)OC (stereo not given in full)	0	-3	-11	52*	-2	-7
Nc1c(Cl)cc(-c2csc(NC(CO)c3nc4ccccc4n3CCOCCO)n2)cc1Cl (stereo not given)	.	3	-7	.	-4	.
CCOC(=O)c1sc(NC(=O)CN2CCCC2)c(C(=O)OCC)c1C	0	-5	17	93*	12	-14
CCCCn1c(=O)c(CCC(=O)OCC(=O)Nc2ccc(F)c(Cl)c2)nc2ccccc21	0	-17	-4	-1	1	.
CC1CC(=O)N(CC(=O)NCc2ccc(F)cc2)c2ccccc2S1(=O)=O (stereo not given)	.	-10	-4	.	-13	.
CCc1ccc(C2c3[nH]c4ccccc4c3CCN2C(=O)CN2CCN(CC)CC2)cc1 (stereo not given)	0	-2	40	75*	6	-10
CC(C)(C)n1nnnc1CN(Cc1cccnc1)Cc1ccccc1Cl	0	2	31	75*	7	3
Cc1oc2c(CN3CCCC3)c(O)ccc2c(=O)c1-c1ccc(Br)cc1	0	-3	5	99*	0	-5
COc1cccc(C2C(C(=O)c3ccco3)=C(O)C(=O)N2CCN(C)C)c1OC (stereo not given)	0	-8	-28	62*	3	-8
Cn1cc(S(=O)(=O)Oc2ccccc2)c(=O)n(C)c1=O	0	0	3	-1	15	.
COc1cccc(NC(=O)CN2C(=O)NC(c3ccccc3)(c3ccccc3)C2=O)c1	.	2	2	.	14	.
Cc1nnc(Sc2nc3ccccc3o2)c2ccccc12	0	-1	5	64*	-13	-3
O=c1c(Cl)nc2cc(Cl)ccc2n1CCNc1ncc(C(F)(F)F)cc1Cl	0	21	17	101*	14	101*
Clc1ccccc1C(c1ccccc1)(c1ccccc1)n1ccnc1	0	1	43	100*	-19	88*
Cc1ccc2[nH]c(=O)c(CN(Cc3ccco3)S(=O)(=O)c3c(C)ccc4nsnc34)cc2c1	0	1	32	-2	-1	.
COc1ccc(NC2CS(=O)(=O)CC2NCc2ccccc2)cc1 (stereo not given)	0	3	-10	-6	0	.
N#C/C(=C/Nc1ccccc1F)S(=O)(=O)c1ccc(Cl)cc1	.	5	-5	.	8	.
c1ccc(CN2CCN(C3=Nc4cccc5cccc3c45)CC2)cc1	0	10	34	98*	32	46
CC(C)(/C=N/NC(=O)CSCc1ccc(Cl)cc1)CCC#N	0	3	-10	-5	20	.
CCOC(=O)C1=NN(c2ccc(Cl)cc2)C(=O)C1	.	14	-3	.	13	.
CN1CCN2c3ccccc3Cc3ccccc3C2C1 (stereo not given)	0	-4	-3	54*	-15	-22
SMILES	Hsp70 activator	HSF1 inh	T cruzi repl	L major viab	HSF-1 act	L major 1uM
Cc1nn(-c2ccccn2)c2c1C(=O)C(Br)CC2 (stereo not given)	0	.	.	100*	.	85*
Cc1cc(C(=O)CCl)c(C)n1Cc1ccco1	0	0	80*	100*	9	93*
O=C(N/N=C/c1ccco1)c1cc(-c2ccccc2)nc2ccccc12	.	3	-13	.	2	.
COc1ccc(Nc2nc(-c3cccs3)nc3ccccc23)cc1	0	0	30	40	-9	.
O=C(Oc1ccc(Cl)c2cccnc12)c1cccc([N+](=O)[O-])c1	0	-3	-3	99*	1	1
CCOc1c(OC(C)=O)ccc(/C=C/c2ccc3cccc(OC(C)=O)c3n2)c1[N+](=O)[O-]	0	16	-8	32	42	.
COC(=O)c1cn(NC(=O)c2cnccn2)c(=O)c2ccccc12	0	-13	5	-8	-24	.
COc1ccccc1C1=NOC(C)(c2nnc(-c3cccc(Cl)c3)o2)C1 (stereo not given)	.	-1	-3	.	-6	.
